# In ChEMBL document CHEMBL4715736, “Identification of anticancer agents based on the thieno[2,3-b]pyridine and 1H-pyrazole molecular scaffolds” (2016):
# Key:
# Type in all cases: functional
# HCT-116 [1] = test: Growth inhibition of human HCT-116 cells assessed as cell growth at 0.01 uM incubated for 48 hrs by sulforhodamine B assay relative to control; settings: read-out: Activity
# HCT-15 = test: Growth inhibition of human HCT-15 cells assessed as cell growth at 100 uM incubated for 48 hrs by sulforhodamine B assay relative to control; settings: read-out: Activity
# NCI-H522 [2] = test: Growth inhibition of human NCI-H522 cells assessed as cell growth at 100 uM incubated for 48 hrs by sulforhodamine B assay relative to control; settings: read-out: Activity
# NCI/ADR-RES = test: Growth inhibition of human NCI/ADR-RES cells incubated for 48 hrs by sulforhodamine B assay; settings: for CC50: read-out: LC50 (the source's name)
# Method in brief: (§1)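 NCI60 panel at the NCI Developmental Therapeutics Program. Only compounds active in the 10 µM screen went to dose-response testing. GI50, the concentration giving 50% of maximal inhibition of proliferation, and TGI, the concentration giving total growth inhibition, were derived from the dose-response curves.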
# ACHN = test: Growth inhibition of human ACHN cells assessed as cell growth at 100 uM incubated for 48 hrs by sulforhodamine B assay relative to control; settings: read-out: Activity
# Hs-578T [3] = test: Growth inhibition of human Hs-578T cells assessed as cell growth at 0.1 uM incubated for 48 hrs by sulforhodamine B assay relative to control; settings: read-out: Activity
# KM12 [4] = test: Growth inhibition of human KM12 cells assessed as cell growth at 100 uM incubated for 48 hrs by sulforhodamine B assay relative to control; settings: read-out: Activity
# MOLT-4 = test: Growth inhibition of human MOLT-4 cells assessed as cell growth at 1 uM incubated for 48 hrs by sulforhodamine B assay relative to control; settings: read-out: Activity
# HCT-116 [5] = test: Growth inhibition of human HCT-116 cells assessed as cell growth at 0.1 uM incubated for 48 hrs by sulforhodamine B assay relative to control; settings: read-out: Activity
# SN12C = test: Growth inhibition of human SN12C cells assessed as cell growth at 1 uM incubated for 48 hrs by sulforhodamine B assay relative to control; settings: read-out: Activity
# MDA-MB-435 = test: Growth inhibition of human MDA-MB-435 cells assessed as cell growth at 1 uM incubated for 48 hrs by sulforhodamine B assay relative to control; settings: read-out: Activity
# Malme-3M = test: Growth inhibition of human Malme-3M cells incubated for 48 hrs by sulforhodamine B assay; method in brief: as §1
# NCI-H460 = test: Growth inhibition of human NCI-H460 cells assessed as cell growth at 100 uM incubated for 48 hrs by sulforhodamine B assay relative to control; settings: read-out: Activity
# K562 = test: Growth inhibition of human K562 cells incubated for 48 hrs by sulforhodamine B assay; method in brief: as §1
# UACC-257 = test: Growth inhibition of human UACC-257 cells assessed as cell growth at 1 uM incubated for 48 hrs by sulforhodamine B assay relative to control; settings: read-out: Activity
# HT-29 = test: Growth inhibition of human HT-29 cells assessed as cell growth at 100 uM incubated for 48 hrs by sulforhodamine B assay relative to control; settings: read-out: Activity
# NCI-H522 [6] = test: Growth inhibition of human NCI-H522 cells incubated for 48 hrs by sulforhodamine B assay; method in brief: as §1
# KM12 [7] = test: Growth inhibition of human KM12 cells assessed as cell growth at 1 uM incubated for 48 hrs by sulforhodamine B assay relative to control; settings: read-out: Activity
# DU-145 [8] = test: Growth inhibition of human DU-145 cells assessed as cell growth at 0.01 uM incubated for 48 hrs by sulforhodamine B assay relative to control; settings: read-out: Activity
# Method in brief: (§2)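 NCI Developmental Therapeutics Program NCI60 panel. Compounds that were active in the 10 µM one-dose screen went on to dose–response testing. Growth at each concentration is expressed relative to untreated control (100%). GI50 (concentration giving 50% of maximal inhibition of proliferation) and TGI (concentration giving total growth inhibition) were derived from the curves.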
# CCRF-CEM = test: Growth inhibition of human CCRF-CEM cells assessed as cell growth at 0.1 uM incubated for 48 hrs by sulforhodamine B assay relative to control; settings: read-out: Activity; method in brief: as §2
# OVCAR-3 = test: Growth inhibition of human OVCAR-3 cells assessed as cell growth at 100 uM incubated for 48 hrs by sulforhodamine B assay relative to control; settings: read-out: Activity
# SF-268 = test: Growth inhibition of human SF-268 cells assessed as cell growth at 0.01 uM incubated for 48 hrs by sulforhodamine B assay relative to control; settings: read-out: Activity
# MDA-MB-231 = test: Growth inhibition of human MDA-MB-231 cells assessed as cell growth at 0.01 uM incubated for 48 hrs by sulforhodamine B assay relative to control; settings: read-out: Activity
# M14 = test: Growth inhibition of human M14 cells incubated for 48 hrs by sulforhodamine B assay; method in brief: as §1
# HOP-62 = test: Growth inhibition of human HOP-62 cells assessed as cell growth at 100 uM incubated for 48 hrs by sulforhodamine B assay relative to control; settings: read-out: Activity
# DU-145 [9] = test: Growth inhibition of human DU-145 cells assessed as cell growth at 100 uM incubated for 48 hrs by sulforhodamine B assay relative to control; settings: read-out: Activity; method in brief: as §2
# SF-295 = test: Growth inhibition of human SF-295 cells assessed as cell growth at 0.1 uM incubated for 48 hrs by sulforhodamine B assay relative to control; settings: read-out: Activity
# Hs-578T [10] = test: Growth inhibition of human Hs-578T cells assessed as cell growth at 0.01 uM incubated for 48 hrs by sulforhodamine B assay relative to control; settings: read-out: Activity
# HOP-92 = test: Growth inhibition of human HOP-92 cells assessed as cell growth at 100 uM incubated for 48 hrs by sulforhodamine B assay relative to control; settings: read-out: Activity
# OVCAR-5 = test: Growth inhibition of human OVCAR-5 cells assessed as cell growth at 0.01 uM incubated for 48 hrs by sulforhodamine B assay relative to control; settings: read-out: Activity
# T47D = test: Growth inhibition of human T47D cells incubated for 48 hrs by sulforhodamine B assay; settings: for CC50: read-out: LC50 (the source's name)
# Method in brief: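 NCI DTP 60-line human tumour panel. Dose-response curves were run only for ligands active in the initial 10 µM screen. GI50 (concentration giving 50% of maximal inhibition of proliferation) and TGI (concentration giving total growth inhibition) were derived from these curves.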
# MCF7 = test: Growth inhibition of human MCF7 cells assessed as cell growth at 100 uM incubated for 48 hrs by sulforhodamine B assay relative to control; settings: read-out: Activity
# 786-0 = test: Growth inhibition of human 786-0 cells assessed as cell growth at 100 uM incubated for 48 hrs by sulforhodamine B assay relative to control; settings: read-out: Activity
smiles,measurement,setting,value
CCc1ccccc1NC(=O)c1sc2nc3c(cc2c1N)C(=O)CCC3,growth at 0.01 µM,HCT-116 [1],99%
same,growth at 100 µM,HCT-15,19%
same,growth at 100 µM,NCI-H522 [2],19%
same,GI50,NCI/ADR-RES,0.367 µM
same,TGI,NCI/ADR-RES,39.2 µM
same,CC50,NCI/ADR-RES,> 100 µM
same,growth at 100 µM,ACHN,10%
same,growth at 0.1 µM,Hs-578T [3],80%
same,growth at 100 µM,KM12 [4],13%
same,growth at 1 µM,MOLT-4,66%
same,growth at 0.1 µM,HCT-116 [5],99%
same,growth at 1 µM,SN12C,40%
same,growth at 1 µM,MDA-MB-435,-53%
same,GI50,Malme-3M,26.2 µM
same,LC50,Malme-3M,> 100 µM
same,TGI,Malme-3M,≥ 100 µM
same,growth at 100 µM,NCI-H460,3%
same,GI50,K562,0.203 µM
same,LC50 (concentration killing 50% of cells),K562,> 100 µM
same,TGI,K562,> 100 µM
same,growth at 1 µM,UACC-257,52%
same,growth at 100 µM,HT-29,-7%
same,GI50,NCI-H522 [6],0.502 µM
same,LC50,NCI-H522 [6],> 100 µM
same,TGI,NCI-H522 [6],> 100 µM
same,growth at 1 µM,KM12 [7],21%
same,growth at 0.01 µM,DU-145 [8],105%
same,growth at 0.1 µM,CCRF-CEM,89%
same,growth at 100 µM,OVCAR-3,-36%
same,growth at 0.01 µM,SF-268,103%
same,growth at 0.01 µM,MDA-MB-231,97%
same,GI50,M14,0.291 µM
same,LC50 (concentration killing 50% of cells),M14,> 100 µM
same,TGI,M14,> 100 µM
same,growth at 100 µM,HOP-62,-22%
same,growth at 100 µM,DU-145 [9],2%
same,growth at 0.1 µM,SF-295,76%
same,growth at 0.01 µM,Hs-578T [10],93%
same,growth at 100 µM,HOP-92,-6%
same,growth at 0.01 µM,OVCAR-5,84%
same,GI50,T47D,0.431 µM
same,TGI,T47D,≥ 100 µM
same,CC50,T47D,> 100 µM
same,growth at 100 µM,MCF7,9%
same,growth at 100 µM,786-0,-17%
Cc1ccc(NC(=O)c2sc3nc4c(cc3c2N)C(=O)CCC4)cc1C,growth at 0.01 µM,HCT-116 [1],99%
same,growth at 100 µM,HCT-15,7%
same,growth at 100 µM,NCI-H522 [2],-13%
same,GI50,NCI/ADR-RES,0.658 µM
same,TGI,NCI/ADR-RES,> 100 µM
same,CC50,NCI/ADR-RES,> 100 µM
same,growth at 100 µM,ACHN,12%
same,growth at 0.1 µM,Hs-578T [3],88%
same,growth at 100 µM,KM12 [4],9%
same,growth at 1 µM,MOLT-4,82%
same,growth at 0.1 µM,HCT-116 [5],90%
same,growth at 1 µM,SN12C,41%
same,growth at 1 µM,MDA-MB-435,-58%
same,LC50,Malme-3M,> 100 µM
same,TGI,Malme-3M,> 100 µM
same,growth at 100 µM,NCI-H460,-9%
same,GI50,K562,0.468 µM
same,LC50 (concentration killing 50% of cells),K562,> 100 µM
same,TGI,K562,35 µM
same,growth at 1 µM,UACC-257,50%
same,growth at 100 µM,HT-29,-23%
same,GI50,NCI-H522 [6],0.256 µM
same,LC50,NCI-H522 [6],> 100 µM
same,TGI,NCI-H522 [6],20 µM
same,growth at 1 µM,KM12 [7],24%
same,growth at 0.01 µM,DU-145 [8],104%
same,growth at 0.1 µM,CCRF-CEM,97%
same,growth at 100 µM,OVCAR-3,-23%
same,growth at 0.01 µM,SF-268,95%
same,growth at 0.01 µM,MDA-MB-231,98%
same,GI50,M14,0.366 µM
same,LC50 (concentration killing 50% of cells),M14,> 100 µM
same,TGI,M14,> 100 µM
same,growth at 100 µM,HOP-62,28%
same,growth at 100 µM,DU-145 [9],14%
same,growth at 0.1 µM,SF-295,85%
same,growth at 0.01 µM,Hs-578T [10],93%
same,growth at 100 µM,HOP-92,2%
same,growth at 0.01 µM,OVCAR-5,89%
same,GI50,T47D,0.444 µM
same,TGI,T47D,≥ 100 µM
same,CC50,T47D,> 100 µM
same,growth at 100 µM,MCF7,8%
same,growth at 100 µM,786-0,20%
